According to ChEMBL document CHEMBL4371052, “Diarylcarbonates are a new class of deubiquitinating enzyme inhibitor” (Bioorg Med Chem Lett, 2019):
Calls of active or inactive are those of the source. No cut-off for these calls is given here.

Key:
K562 = assay: Inhibition of deubiquitinase in human K562 cells assessed as accumulation of K48-linked HMW-Ub protein at 50 uM measured after 2 hrs by Western blot analysis; assay type: cell-based
Summary of the method: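 K562 cells exposed to compound at 50 μM for 2 h; K48-linked ubiquitin accumulation read by immunoblotting.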

Papain (Carica papaya) = biological target: T1, Papain (Carica papaya) (UniProt P00784); assay: Inhibition of papaya papain at 100 uM using Z-Arg-AMC as substrate preincubated for 30 mins followed by substrate addition by fluorescence assay
T1 sequence (whole entry): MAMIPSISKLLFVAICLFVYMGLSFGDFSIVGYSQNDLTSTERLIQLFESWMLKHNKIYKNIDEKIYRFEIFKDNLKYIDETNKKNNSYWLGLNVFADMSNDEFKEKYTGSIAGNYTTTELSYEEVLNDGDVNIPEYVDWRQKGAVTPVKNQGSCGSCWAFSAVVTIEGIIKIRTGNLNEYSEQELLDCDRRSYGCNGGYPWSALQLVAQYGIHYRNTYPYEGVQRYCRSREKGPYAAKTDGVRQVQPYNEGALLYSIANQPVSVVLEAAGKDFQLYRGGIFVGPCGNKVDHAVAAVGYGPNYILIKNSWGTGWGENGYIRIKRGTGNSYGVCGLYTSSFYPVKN
Summary of the method: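 Enzyme (papain or ficin) preincubated 30 min with inhibitor at 100 μM, then Z-Arg-AMC substrate added at 300 μM; AMC release followed.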

[1] = Inhibition of deubiquitinase in HEK293T cells assessed as stabilization of K48-linked HMW-Ub protein by Western blot analysis; assay type: cell-based, Homo sapiens
[2] = biological target: Ubiquitin carboxyl-terminal hydrolase 15 (Homo sapiens) (UniProt Q9Y4E8); assay: Inhibition of USP15 in HEK293T cell lysates at 25 uM using HA-tagged vinyl-sulfone as substrate measured after 2 to 30 mins by Western blot analysis; assay type: subcellular; details: Lysate
Chain of Ubiquitin carboxyl-terminal hydrolase 15 (Homo sapiens) (Q9Y4E8 whole entry): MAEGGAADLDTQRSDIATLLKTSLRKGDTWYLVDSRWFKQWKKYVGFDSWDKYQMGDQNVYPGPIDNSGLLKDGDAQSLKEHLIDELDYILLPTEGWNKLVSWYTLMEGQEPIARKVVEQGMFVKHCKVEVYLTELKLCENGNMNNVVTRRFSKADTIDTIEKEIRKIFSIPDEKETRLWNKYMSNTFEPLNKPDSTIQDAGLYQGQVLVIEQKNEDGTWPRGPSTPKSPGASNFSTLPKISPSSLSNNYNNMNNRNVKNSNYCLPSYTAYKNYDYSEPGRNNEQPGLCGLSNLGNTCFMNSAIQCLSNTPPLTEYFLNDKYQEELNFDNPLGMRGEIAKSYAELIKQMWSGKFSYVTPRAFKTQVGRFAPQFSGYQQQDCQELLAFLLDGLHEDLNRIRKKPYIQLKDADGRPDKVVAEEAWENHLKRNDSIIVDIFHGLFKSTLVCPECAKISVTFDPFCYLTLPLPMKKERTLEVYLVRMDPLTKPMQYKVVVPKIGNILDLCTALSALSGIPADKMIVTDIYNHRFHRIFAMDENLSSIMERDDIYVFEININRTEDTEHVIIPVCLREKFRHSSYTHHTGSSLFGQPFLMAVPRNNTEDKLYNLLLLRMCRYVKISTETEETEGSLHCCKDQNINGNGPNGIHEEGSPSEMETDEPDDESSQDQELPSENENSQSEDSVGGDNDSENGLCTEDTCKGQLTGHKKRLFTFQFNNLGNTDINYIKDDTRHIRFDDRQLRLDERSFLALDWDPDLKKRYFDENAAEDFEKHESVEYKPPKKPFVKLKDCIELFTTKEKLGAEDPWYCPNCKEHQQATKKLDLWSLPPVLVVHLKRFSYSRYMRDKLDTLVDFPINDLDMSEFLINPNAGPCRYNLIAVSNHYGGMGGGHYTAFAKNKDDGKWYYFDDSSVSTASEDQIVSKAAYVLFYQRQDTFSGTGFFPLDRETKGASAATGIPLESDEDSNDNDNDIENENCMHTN
Summary of the method: (§1)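 HEK 293T lysate (1.5 mg/ml) given compound (25 μM) or DMSO at the same time as HA-Ub-VS (1.5 μM). Aliquots withdrawn over time were run on SDS-PAGE and immunoblotted for HA.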

[3] = biological target: Ubiquitin carboxyl-terminal hydrolase 7 (Homo sapiens) (UniProt Q93009); assay: Inhibition of USP7 in human MCF7 cells assessed as increase in p53 expression after 4 to 48 hrs by Western blot analysis; assay type: cell-based
[4] = biological target: Ubiquitin carboxyl-terminal hydrolase 28 (Homo sapiens) (UniProt Q96RU2); assay: Inhibition of USP28 in HEK293T cell lysates at 25 uM using HA-tagged vinyl-sulfone as substrate measured after 2 to 30 mins by Western blot analysis; assay type: subcellular; details: Lysate; summary of the method: as §1
Chain of Ubiquitin carboxyl-terminal hydrolase 28 (Homo sapiens) (Q96RU2 whole entry): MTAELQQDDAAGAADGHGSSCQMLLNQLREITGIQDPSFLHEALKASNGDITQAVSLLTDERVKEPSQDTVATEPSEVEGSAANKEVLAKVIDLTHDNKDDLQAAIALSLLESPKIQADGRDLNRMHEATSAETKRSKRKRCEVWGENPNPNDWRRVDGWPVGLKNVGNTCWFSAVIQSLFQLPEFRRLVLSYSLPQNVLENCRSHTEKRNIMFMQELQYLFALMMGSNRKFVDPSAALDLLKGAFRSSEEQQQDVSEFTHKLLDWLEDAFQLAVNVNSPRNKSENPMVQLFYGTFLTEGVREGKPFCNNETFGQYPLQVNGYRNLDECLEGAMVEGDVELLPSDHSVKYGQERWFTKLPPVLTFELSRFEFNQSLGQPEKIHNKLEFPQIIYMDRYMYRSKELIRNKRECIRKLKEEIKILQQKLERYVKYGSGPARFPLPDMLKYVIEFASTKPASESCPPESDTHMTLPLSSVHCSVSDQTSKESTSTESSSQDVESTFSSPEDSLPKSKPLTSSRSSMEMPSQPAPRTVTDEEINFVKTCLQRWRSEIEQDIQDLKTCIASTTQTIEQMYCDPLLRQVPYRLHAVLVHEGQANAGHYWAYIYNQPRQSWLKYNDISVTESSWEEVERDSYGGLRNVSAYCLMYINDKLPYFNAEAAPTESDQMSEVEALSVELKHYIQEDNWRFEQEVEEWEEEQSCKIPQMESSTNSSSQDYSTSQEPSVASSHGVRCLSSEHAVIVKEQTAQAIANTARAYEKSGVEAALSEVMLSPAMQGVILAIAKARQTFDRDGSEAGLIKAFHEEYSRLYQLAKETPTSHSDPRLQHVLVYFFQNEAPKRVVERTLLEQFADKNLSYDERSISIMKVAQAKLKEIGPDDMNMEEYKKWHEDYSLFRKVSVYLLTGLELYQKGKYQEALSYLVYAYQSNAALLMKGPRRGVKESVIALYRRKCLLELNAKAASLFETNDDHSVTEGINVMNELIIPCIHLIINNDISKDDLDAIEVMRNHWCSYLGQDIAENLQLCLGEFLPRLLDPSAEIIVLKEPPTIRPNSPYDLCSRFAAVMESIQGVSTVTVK

[5] = biological target: Ubiquitin carboxyl-terminal hydrolase 9X (Homo sapiens) (UniProt Q93008); assay: Inhibition of USP9x in HEK293T cell lysates assessed as enzyme recovery at 250 uM using HA-tagged vinyl-sulfone as substrate preincubated for 40 mins followed by 10-fold dilution and subsequent substrate addition measured up to 2 hrs by Western blot analysis; assay type: subcellular; details: Lysate
Chain of Ubiquitin carboxyl-terminal hydrolase 9X (Homo sapiens) (Q93008 whole entry, the tested form may be a part): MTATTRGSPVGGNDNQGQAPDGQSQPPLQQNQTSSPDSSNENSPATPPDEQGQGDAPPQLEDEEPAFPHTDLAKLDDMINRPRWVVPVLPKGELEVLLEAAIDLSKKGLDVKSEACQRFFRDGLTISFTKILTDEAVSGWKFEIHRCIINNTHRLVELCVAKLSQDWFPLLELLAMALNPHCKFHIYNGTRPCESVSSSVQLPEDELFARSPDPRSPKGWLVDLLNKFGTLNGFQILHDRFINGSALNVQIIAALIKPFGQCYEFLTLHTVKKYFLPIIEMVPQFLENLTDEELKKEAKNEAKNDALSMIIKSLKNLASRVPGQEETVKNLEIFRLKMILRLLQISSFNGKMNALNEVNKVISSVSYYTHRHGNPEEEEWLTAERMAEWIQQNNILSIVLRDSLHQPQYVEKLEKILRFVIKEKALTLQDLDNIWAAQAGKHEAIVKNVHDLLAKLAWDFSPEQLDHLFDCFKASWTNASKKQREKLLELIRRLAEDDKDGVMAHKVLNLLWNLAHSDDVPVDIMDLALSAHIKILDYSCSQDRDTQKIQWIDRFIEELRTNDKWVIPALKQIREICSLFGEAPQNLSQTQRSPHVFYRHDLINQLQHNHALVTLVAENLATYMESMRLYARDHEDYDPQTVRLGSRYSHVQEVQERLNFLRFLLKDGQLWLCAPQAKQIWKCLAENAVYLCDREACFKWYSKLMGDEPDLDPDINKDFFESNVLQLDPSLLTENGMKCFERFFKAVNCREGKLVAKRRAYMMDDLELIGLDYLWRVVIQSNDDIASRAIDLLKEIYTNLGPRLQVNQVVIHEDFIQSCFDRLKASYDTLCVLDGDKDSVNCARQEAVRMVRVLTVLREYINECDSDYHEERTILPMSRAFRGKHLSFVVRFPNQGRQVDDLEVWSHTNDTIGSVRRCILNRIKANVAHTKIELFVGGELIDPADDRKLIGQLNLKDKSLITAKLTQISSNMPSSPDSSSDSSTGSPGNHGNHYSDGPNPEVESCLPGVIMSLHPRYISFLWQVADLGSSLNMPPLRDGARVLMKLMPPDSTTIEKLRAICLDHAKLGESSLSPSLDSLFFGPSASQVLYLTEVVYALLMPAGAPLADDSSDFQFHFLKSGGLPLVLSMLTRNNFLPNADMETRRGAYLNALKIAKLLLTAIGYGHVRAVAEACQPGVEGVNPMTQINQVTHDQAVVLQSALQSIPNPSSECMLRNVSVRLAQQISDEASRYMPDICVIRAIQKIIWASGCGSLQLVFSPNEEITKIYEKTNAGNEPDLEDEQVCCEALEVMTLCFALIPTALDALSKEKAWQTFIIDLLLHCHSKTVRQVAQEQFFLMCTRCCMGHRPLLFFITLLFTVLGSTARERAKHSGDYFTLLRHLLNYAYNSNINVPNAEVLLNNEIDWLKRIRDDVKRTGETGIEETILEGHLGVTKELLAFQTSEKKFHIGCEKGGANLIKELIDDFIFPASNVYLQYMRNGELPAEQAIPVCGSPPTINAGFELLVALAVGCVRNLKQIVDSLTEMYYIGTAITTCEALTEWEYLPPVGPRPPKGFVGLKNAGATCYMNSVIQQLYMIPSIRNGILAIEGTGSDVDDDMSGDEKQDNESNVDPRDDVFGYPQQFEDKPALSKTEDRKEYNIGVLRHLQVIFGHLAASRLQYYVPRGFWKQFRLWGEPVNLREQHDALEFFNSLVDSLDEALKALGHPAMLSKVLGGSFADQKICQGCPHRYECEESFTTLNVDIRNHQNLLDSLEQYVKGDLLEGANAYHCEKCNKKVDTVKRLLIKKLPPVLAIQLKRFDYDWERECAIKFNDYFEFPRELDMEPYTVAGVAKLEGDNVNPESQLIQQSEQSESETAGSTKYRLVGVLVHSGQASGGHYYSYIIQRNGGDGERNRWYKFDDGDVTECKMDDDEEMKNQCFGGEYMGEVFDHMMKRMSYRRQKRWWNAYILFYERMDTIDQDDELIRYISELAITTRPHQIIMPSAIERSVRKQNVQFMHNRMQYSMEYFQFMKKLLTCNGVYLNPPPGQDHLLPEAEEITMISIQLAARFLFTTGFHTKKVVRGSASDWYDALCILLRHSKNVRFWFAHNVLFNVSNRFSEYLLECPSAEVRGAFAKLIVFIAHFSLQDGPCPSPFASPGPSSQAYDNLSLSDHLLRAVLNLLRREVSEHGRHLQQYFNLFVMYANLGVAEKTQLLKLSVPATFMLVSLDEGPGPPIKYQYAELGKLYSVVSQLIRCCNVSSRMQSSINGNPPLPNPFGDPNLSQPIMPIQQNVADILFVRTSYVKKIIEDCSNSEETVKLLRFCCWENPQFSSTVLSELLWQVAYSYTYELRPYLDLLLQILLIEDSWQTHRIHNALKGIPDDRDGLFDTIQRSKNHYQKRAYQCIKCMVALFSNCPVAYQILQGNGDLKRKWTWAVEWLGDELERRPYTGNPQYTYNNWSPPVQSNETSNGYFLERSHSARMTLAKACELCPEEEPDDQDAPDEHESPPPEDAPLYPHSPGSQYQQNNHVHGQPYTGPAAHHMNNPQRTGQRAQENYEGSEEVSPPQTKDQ

[6] = biological target: 26S proteasome (Homo sapiens) (UniProt Q99460+P49721+P20618+P28074+P28062+P28065+P28072+O00487+P25786+P25787+P25788+P25789+P28066+P60900+O14818+Q8TAA3+P40306+A5LHX3+P49720+P28070+Q99436+Q16186+P35998+P62191+P43686+P62333+P17980+P62195+Q13200+O43242+O00232+O00231+Q15008+P51665+Q9UNM6+P55036+P48556+P60896); assay: Inhibition of 26S proteasome in HEK293T cells expressing GFP-fused Ub G76V mutant assessed as increase in GFP fluorescence; assay type: cell-based
Summary of the method: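 HEK 293T cells expressing G76V Ub-GFP, a fusion uncleavable by DUBs that reports ubiquitin-proteasome flux, treated with compound. GFP fluorescence was the read-out, with bortezomib as proteasome-inhibitor reference.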

B16-F10 = assay: Cytotoxicity against mouse B16F10 cells assessed as decrease in cell viability treated every 24 hrs measured after 72 hrs by alamar blue assay; assay type: functional, cell-based
Summary of the method: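 MCF7 or B16/F10 cells dosed with compound every 24 h. Viable cells were quantified with Alamar Blue after 72 h.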

**Q.** Which inhibition (K562) does the source give for `NCc1ccc(OC(=O)Oc2ccc3ccccc3c2)cc1` here?
**A.** Active

**Q.** What about the inhibition (Papain (Carica papaya)) of the same compound?
**A.** inactive

**Q.** And the EC50 [1]?
**A.** < 50 µM

**Q.** What about the inhibition [2] of the same compound?
**A.** inactive

**Q.** And the Activity [3]?
**A.** Active

**Q.** What about the inhibition [4] of the same compound?
**A.** inactive

**Q.** And the inhibition [5]?
**A.** inactive

**Q.** What about the inhibition [6] of the same compound?
**A.** inactive

**Q.** What about the Activity (B16-F10) of the same compound?
**A.** Active
